Values after ≈ are worked out from the molar mass of the structure shown.
Experiments:
Format in all cases: functional, organism-based
[1] = tested on: Aspergillus fumigatus; assay: Antifungal activity against Aspergillus fumigatus AF2025 spectrophotometry
Summary of the method: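 Conidia from 5–7-day Sabouraud agar cultures were adjusted to 80–82% transmittance at 530 nm, giving a final 0.4 × 10^4 to 5 × 10^4 CFU/ml in RPMI 1640 buffered at pH 7 with 0.165 M MOPS. They were tested in a checkerboard alone or with ciprofloxacin for 24 h at 37°C. A405 was converted to % of drug-free growth after background subtraction, an Emax model was fitted, and each test was run in triplicate.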

[2] = tested on: Candida albicans; assay: Antifungal activity against Candida albicans CA362 by spectrophotometry
Summary of the method: (§1)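 Clinical C. albicans blastoconidia came from 1- to 2-day Sabouraud cultures, with a final inoculum of 5 × 10^2 to 2.5 × 10^3 CFU/ml in RPMI 1640 buffered to pH 7 with 0.165 M MOPS. Incubation was 37°C for 24 h. A405 was corrected against a conidium-free plate and expressed as % of drug-free control, and an Emax model was fitted for EC50. Three replicates.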

[3] = tested on: Aspergillus fumigatus; assay: Antifungal activity against Aspergillus fumigatus AF2350 by spectrophotometry
Summary of the method: (§2)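 Clinical A. fumigatus conidia were harvested from 5- to 7-day Sabouraud cultures, with a final inoculum of 0.4 × 10^4 to 5 × 10^4 CFU/ml in RPMI 1640 (0.165 M MOPS, pH 7). Incubation was 37°C for 24 h. Growth at 405 nm, background-subtracted, was expressed as % of drug-free control, and an Emax model was fitted to give EC50. Three replicates.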

[4] = tested on: Candida albicans; assay: Antifungal activity against Candida albicans CA5685 by spectrophotometry; summary of the method: as §1
[5] = tested on: Candida albicans; assay: Antifungal activity against Candida albicans CA8621 by spectrophotometry; summary of the method: as §1
[6] = tested on: Aspergillus fumigatus; assay: Antifungal activity against Aspergillus fumigatus AF4215 spectrophotometry; summary of the method: as §2

Compound: C[C@@H]1[C@H](O)[C@@H](C)/C=C/C=C/C=C/C=C/C=C/C=C/C=C/[C@H](O[C@@H]2O[C@H](C)[C@@H](O)[C@H](N)[C@@H]2O)C[C@@H]2O[C@](O)(C[C@@H](O)C[C@@H](O)[C@H](O)CC[C@@H](O)C[C@@H](O)CC(=O)O[C@H]1C)C[C@H](O)[C@H]2C(=O)O [AMPHOTERICIN B]
- EC50 [1]: 0.5 µg/mL (≈ 0.541 µM)
- MIC [1]: 0.5 µg/mL (≈ 0.541 µM)
- EC50 [2]: 0.25 µg/mL (≈ 0.271 µM)
- MIC [2]: 0.125 µg/mL (≈ 0.135 µM)

Compound: CC[C@H](C)C[C@H](C)CCCCCCCCC(=O)N[C@H]1C[C@@H](O)[C@@H](NCCN)NC(=O)[C@@H]2[C@@H](O)CCN2C(=O)[C@H]([C@H](O)CCN)NC(=O)[C@H]([C@H](O)[C@@H](O)c2ccc(O)cc2)NC(=O)[C@@H]2C[C@@H](O)CN2C(=O)[C@H]([C@@H](C)O)NC1=O [CASPOFUNGIN]
- EC50 [3]: 28.8 µg/mL (≈ 26.3 µM)
- MIC [3]: 128 µg/mL (≈ 117 µM)
- EC50 [4]: 0.59 µg/mL (≈ 0.54 µM)
- MIC [4]: 1 µg/mL (≈ 0.915 µM)

Compound: OC(Cn1cncn1)(Cn1cncn1)c1ccc(F)cc1F [FLUCONAZOLE]
- EC50 [5]: 0.09 µg/mL (≈ 0.294 µM)
- MIC [5]: 0.125 µg/mL (≈ 0.408 µM)
- EC50 [6]: 0.18 µg/mL (≈ 0.588 µM)
- MIC [6]: 0.5 µg/mL (≈ 1.63 µM)
